Tests used:
[1] = tested on: PI(4,5)P2 biosensor in Arabidopsis suspension cells; experiment: PI; format: cell-based; conditions: 50 µM ABA for 24h
PLC activity = PLC activity in seedlings after ABA treatment; format: in vivo, Arabidopsis; conditions: 50 μM ABA for 24 h
How it was run: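 Ten-day-old seedlings grown on MS agar were incubated 24 h in the dark in liquid half-strength MS with or without 50 µM ABA. PLC activity in seedling extracts was measured in triplicate with the EnzCheck direct PLC kit. Fluorescence was normalised to the kit's Bacillus cereus PC-PLC. Groups were compared by one-way ANOVA with Tukey's test.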

full-length AtTSPO [2] = molecular target: T1, full-length AtTSPO (Arabidopsis thaliana, UniProt O82245); experiment: Protein-lipid overlay; format: binding
T1 sequence (O82245 1-196): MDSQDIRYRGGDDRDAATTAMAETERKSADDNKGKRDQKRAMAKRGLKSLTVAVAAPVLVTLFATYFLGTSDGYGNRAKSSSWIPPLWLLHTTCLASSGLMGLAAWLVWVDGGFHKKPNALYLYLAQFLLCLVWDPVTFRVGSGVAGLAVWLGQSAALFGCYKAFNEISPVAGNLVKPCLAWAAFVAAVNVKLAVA
How it was run: (§1)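 Lipids were spotted on nitrocellulose and air-dried 1 h: PA from CHCl3, and PI3P, PI4P and PI(4,5)P2 from 2% DDM. Commercial PIP strips were also used. Membranes were blocked in 3% BSA in TBS-Tween, incubated with purified protein in blocking buffer for 3 h at room temperature, then probed with primary and HRP secondary antibodies and developed by ECL.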

AtTSPO^Nter [3] = molecular target: T2, AtTSPO^Nter (Arabidopsis thaliana, UniProt O82245); experiment: Protein-lipid overlay with purified AtTSPO N-terminal peptide; format: binding
T2 sequence (O82245 1-49): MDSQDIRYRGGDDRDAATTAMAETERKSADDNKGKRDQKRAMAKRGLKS
How it was run: as §1

AtTSPO^Nter [4] = molecular target: T2, AtTSPO^Nter; experiment: NMR 1H-15N HSQC titration of AtTSPO^Nter with lipids; format: binding
AtTSPO^ΔN [5] = molecular target: T3, AtTSPO^ΔN (Arabidopsis thaliana, UniProt O82245); experiment: Microscale thermophoresis, PI; format: binding; conditions: RED-tris-NTA label
T3 sequence (O82245 42-196): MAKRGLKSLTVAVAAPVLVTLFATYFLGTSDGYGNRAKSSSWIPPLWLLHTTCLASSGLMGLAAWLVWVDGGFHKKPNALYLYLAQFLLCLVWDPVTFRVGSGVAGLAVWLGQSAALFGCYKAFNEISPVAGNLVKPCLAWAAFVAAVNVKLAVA
How it was run: (§2)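 Microscale thermophoresis used His-tag labelling with RED-tris-NTA. Full-length or N-terminally truncated 10His protein from yeast was titrated against a PI(4,5)P2 concentration gradient in 50 mM Tris pH 8.0, 200 mM NaCl, 10% glycerol, 2% DDM and protease inhibitors. Laser power was 10, 20 or 40%. Values are mean ± SD of three experiments, with Kd from non-linear regression.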

mTSPO = mTSPO (Mus musculus, UniProt P50637); experiment: Protein-lipid overlay with purified mouse TSPO; format: binding
How it was run: as §1

full-length AtTSPO [6] = molecular target: T1, full-length AtTSPO; experiment: Microscale thermophoresis, PI; format: binding
How it was run: as §2

[7] = molecular target: T4, AtTSPO-PIP2;7 interaction (Arabidopsis thaliana, UniProt O82245); experiment: Microscale thermophoresis of YFP-PIP2; format: binding; conditions: 50 μM lipid in trans
T4 sequence (O82245 1-196): T1 sequence (O82245 1-196)
T4 sequence (P93004 1-280 partner): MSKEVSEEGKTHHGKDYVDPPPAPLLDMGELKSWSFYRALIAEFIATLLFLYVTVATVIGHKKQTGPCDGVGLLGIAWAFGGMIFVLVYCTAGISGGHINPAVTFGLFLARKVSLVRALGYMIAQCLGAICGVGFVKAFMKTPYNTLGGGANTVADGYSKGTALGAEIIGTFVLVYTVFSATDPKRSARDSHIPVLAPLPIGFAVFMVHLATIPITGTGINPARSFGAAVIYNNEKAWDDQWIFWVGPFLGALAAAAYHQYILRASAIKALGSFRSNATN
How it was run: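 The aquaporin (mVenus-tagged YFP-PIP2;7) was a DDM-solubilised microsomal fraction from transgenic Arabidopsis seedlings. It was titrated against a range of AtTSPO concentrations, with 50 µM PI(4,5)P2, phosphatidylcholine, or no lipid added. Buffer was 50 mM Tris pH 8.0, 200 mM NaCl, 10% glycerol, 2% DDM. YFP was read through the green filter. Normalised data from three experiments (mean ± SD) were fitted by non-linear regression.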

full-length AtTSPO [8] = molecular target: T1, full-length AtTSPO; experiment: Microscale thermophoresis, phosphatidic acid titrated against full-length AtTSPO; format: binding; conditions: protein labeled with NT-647-NHS, non-linear fitting
How it was run: (§3)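 Microscale thermophoresis was run on a Monolith NT115. Lysine residues of yeast-derived full-length protein or bacterially expressed N-terminal peptide were labelled with NT-647-NHS. Labelled protein was titrated against a PA concentration gradient in 50 mM Tris pH 8.0, 200 mM NaCl, 10% glycerol, 2% DDM and protease inhibitors. LED power was 100%. Kd came from non-linear fitting of normalised fluorescence.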

[9] = molecular target: T5, N-terminal peptide (AtTSPO^Nter) (Arabidopsis thaliana, UniProt O82245); format: binding; conditions: thermophoresis; peptide labeled with NT-647-NHS; non-linear fitting
T5 sequence (O82245 1-49): T2 sequence (O82245 1-49)
How it was run: as §3

AtTSPO^ΔN [10] = molecular target: T3, AtTSPO^ΔN; experiment: Membrane-spotted PA gradient / PA pull-down with AtTSPO^ΔN; format: binding; conditions: membrane-spotted gradient of PA
How it was run: as §1

Sequence of mTSPO (P50637 whole entry): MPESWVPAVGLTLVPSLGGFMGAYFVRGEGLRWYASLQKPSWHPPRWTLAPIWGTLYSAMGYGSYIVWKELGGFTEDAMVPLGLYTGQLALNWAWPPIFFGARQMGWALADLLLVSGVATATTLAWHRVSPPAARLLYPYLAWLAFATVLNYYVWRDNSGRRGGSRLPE

Which results are given for `CC1=CC(=O)CC(C)(C)[C@@]1(O)/C=C/C(C)=C\C(=O)O` [ABA, abscisic acid]?
distribution of the PI(4,5)P2 biosensor [1]: partial redistribution of the PI(4,5)P2 biosensor from the PM to the cytosol; effect on PLC activity (PLC activity; KO TSPO seedlings): no effect; increase of PLC activity (PLC activity; OE TSPO seedlings): ~4 fold; enhancement of PLC activity compared with untreated samples (PLC activity; WT seedlings): ~20%; effect on PLC activity (PLC activity; seedlings overexpressing N-terminally truncated AtTSPO): no effect

What does the source list for `CCCCCCCC/C=C\CCCCCCCC(=O)OC[C@H](COP(=O)(O)O[C@@H]1[C@H](O)[C@H](O)[C@@H](OP(=O)(O)O)[C@H](OP(=O)(O)O)[C@H]1O)OC(=O)CCCCCCC/C=C\CCCCCCCC` [PI(4,5)P2, 1,2-dioleoyl-sn-glycero-3-phospho-(1’-myo-inositol-4’,5’-bisphosphate)]?
binding to purified full-length AtTSPO (full-length AtTSPO [2]): could bind; binding to N-terminal peptide of AtTSPO (AtTSPO^Nter [3]): could bind; Kd (AtTSPO^Nter [4]): ~150 µM; binding to AtTSPO^ΔN (AtTSPO^ΔN [5]): no binding was observed; binding to mTSPO (mTSPO): did not bind; Kd (full-length AtTSPO [6]): 2300 ± 700 µM; AtTSPO and Venus-PIP2;7 interaction [7]: clearly indicating a protein-protein interaction

PI3P was tested. Which “binding to purified full-length AtTSPO” value (full-length AtTSPO [2]) did it give?
The value was “could bind”.

What about the “binding to N-terminal peptide of AtTSPO” value (AtTSPO^Nter [3]) of the same compound?
Its value is “could bind”.

What about the “binding to mTSPO” value (mTSPO) of the same compound?
Its value is “bind”.

For PI4P, which “binding to purified full-length AtTSPO” value (full-length AtTSPO [2]) is on record?
The value was “could bind”.

And the “binding to N-terminal peptide of AtTSPO” value (AtTSPO^Nter [3])?
The value was “could bind”.

How did the “binding to purified full-length AtTSPO” value (full-length AtTSPO [2]) turn out when PI5P was run?
The value was “could bind”.

And the “binding to N-terminal peptide of AtTSPO” value (AtTSPO^Nter [3])?
The value was “could bind”.

How did the “binding to purified full-length AtTSPO” value (full-length AtTSPO [2]) turn out when PI(3,4)P2 was run?
The value was “bound all tested PIs except PI(3,4)P2”.

With phosphatidic acid [PA] as the compound, how does the “binding to purified full-length AtTSPO” value (full-length AtTSPO [2]) read?
The value was “bound”.

What about the Kd (full-length AtTSPO [8]) of the same compound?
The Kd was 2100 µM.

What about the Kd [9] of the same compound?
Its Kd is 3300 µM.

And the “binding to AtTSPO^ΔN” value (AtTSPO^ΔN [10])?
Its value is “could not bind”.

For phosphatidylcholine [PC], which “AtTSPO and Venus-PIP2;7 interaction” value [7] is on record?
The value was “no interaction”.

Which “binding to purified full-length AtTSPO” value (full-length AtTSPO [2]) does the source give for phosphatidylserine [PS] here?
The value was “bound”.

Source: PMC7033594 (iScience, 2020)
